Measurements published in ChEMBL document CHEMBL5104204, “Synthesis and in vitro anticancer evaluation of novel flavonoid-based amide derivatives as regulators of the PI3K/AKT signal pathway for TNBC treatment” (RSC Med Chem, 2022).

What was measured:
MDA-MB-231 [1] = assay: Antitumor activity against human MDA-MB-231 cells assessed as inhibit cell proliferation incubated for 72 hrs by CCK-8 assay; format: functional, cell-based; conditions: MDA-MB-231, 72 h
Outline: (§1)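 CCK8 viability readout. Culture media: HCC1937, A549, HeLa and GTL-16 in RPMI 1640; MDA-MB-231, MCF-7 and HepG2 in high-glucose DMEM; all with 10% FBS and penicillin/streptomycin, 37 °C, 5% CO2. 4×10^3–6×10^3 cells/well, 24 h, then compounds in serum-free medium, 72 h at 37 °C. 10% CCK8, 2 h, OD 450/630 nm. Five wells per group; IC50 from inhibition rate; three independent experiments, mean ± SD.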

MCF7 = assay: Antitumor activity against human MCF7 cells assessed as inhibit cell proliferation incubated for 72 hrs by CCK-8 assay; format: functional, cell-based; conditions: MCF7, 72 h; outline: as §1
HCC1937 = assay: Antitumor activity against human HCC1937 cells assessed as inhibit cell proliferation incubated for 72 hrs by CCK-8 assay; format: functional, cell-based; conditions: HCC1937, 72 h; outline: as §1
HepG2 = assay: Antitumor activity against human HepG2 cells assessed as inhibit cell proliferation incubated for 72 hrs by CCK-8 assay; format: functional, cell-based; conditions: HepG2, 72 h; outline: as §1
HeLa = assay: Antitumor activity against human HeLa cells assessed as inhibit cell proliferation incubated for 72 hrs by CCK-8 assay; format: functional, cell-based; outline: as §1
MDA-MB-231 [2] = assay: Inhibition of colony formation in human MDA-MB-231 cells assessed as decrease in size of colony forming cells at 0.44 to 3.52 uM incubated for 48 hrs by crystal violet staining based assay; format: functional, cell-based; conditions: dose 0.44-3.52 µM, DDE = dose-dependent effect
Outline: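 Colony formation, MDA-MB-231: 800 cells/well, three replicate wells per group, grown 5–7 days at 37 °C, 5% CO2 until 30–50-cell clusters formed. Drug then added for 24, 48 or 72 h. Washed with cold PBS, fixed in 4% paraformaldehyde 30 min, stained with 0.5% crystal violet, imaged, colonies counted; n = 3.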

MDA-MB-231 [3] = assay: Induction of apoptosis in human MDA-MB-231 cells assessed as chromatin concentration and margination at 0.88 to 3.52 uM incubated for 48 hrs by Hoechst 33258 staining based fluorescence microscopic analysis; format: functional, cell-based; conditions: dose 0.88-3.52 µM, DDE = dose-dependent effect
Outline: (§2)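 MDA-MB-231 seeded at 2×10^5–3×10^5 per well and incubated overnight (37 °C, 5% CO2). Exposed to compound for 48 h. Fixed in methanol 30 min, then stained with Hoechst 33258 for 30 min at room temperature in the dark. Nuclear morphology scored by fluorescence microscopy; n = 3, mean ± SD.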

MDA-MB-231 [4] = assay: Induction of apoptosis in human MDA-MB-231 cells assessed as half-moon, loop and ellipse shaped fragment formation at 0.88 to 3.52 uM incubated for 48 hrs by Hoechst 33258 staining based fluorescence microscopic analysis; format: functional, cell-based; conditions: dose 0.88-3.52 µM, DDE = dose-dependent effect; outline: as §2
MDA-MB-231 [5] = assay: Induction of cell cycle arrest in human MDA-MB-231 cells assessed as increase in accumulation at G0/G1 phase at 0.88 to 3.52 uM incubated for 48 hrs by flow cytometry; format: functional, cell-based; conditions: dose 0.88-3.52 µM, DDE = dose-dependent effect
Outline: (§3)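 Cell cycle of MDA-MB-231 after 48 h exposure: trypsinised and washed in PBS, about 1×10^6 cells/mL. Fixed overnight in pre-cooled 70% ethanol at 4 °C, then resuspended in PBS and filtered through 200-mesh nylon. Flow cytometry with 488 nm excitation gave G0/G1, S and G2/M percentages; n = 3, mean ± SD.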

MDA-MB-231 [6] = assay: Induction of cell cycle arrest in human MDA-MB-231 cells assessed as decrease in S phase at 0.88 to 3.52 uM incubated for 48 hrs by flow cytometry; format: functional, cell-based; conditions: dose 0.88-3.52 µM, DDE = dose-dependent effect; outline: as §3
MDA-MB-231 [7] = assay: Induction of apoptosis in human MDA-MB-231 cells assessed as necrotic cells at 0.88 uM incubated for 48 hrs AnnexinV/ propidium iodide staining based flow cytometry (Rvb= 0.54%); format: functional
MDA-MB-231 [8] = assay: Induction of apoptosis in human MDA-MB-231 cells assessed as necrotic cells at 2.2 uM incubated for 48 hrs AnnexinV/ propidium iodide staining based flow cytometry (Rvb= 0.54%); format: functional
MDA-MB-231 [9] = assay: Induction of apoptosis in human MDA-MB-231 cells assessed as necrotic cells at 3.52 uM incubated for 48 hrs AnnexinV/ propidium iodide staining based flow cytometry (Rvb= 0.54%); format: functional
MDA-MB-231 [10] = assay: Induction of apoptosis in human MDA-MB-231 cells assessed as early apoptotic cells at 0.88 uM incubated for 48 hrs AnnexinV/ propidium iodide staining based flow cytometry (Rvb= 0.3%); format: functional
MDA-MB-231 [11] = assay: Induction of apoptosis in human MDA-MB-231 cells assessed as early apoptotic cells at 1.76 uM incubated for 48 hrs AnnexinV/ propidium iodide staining based flow cytometry (Rvb= 0.3%); format: functional
MDA-MB-231 [12] = assay: Induction of apoptosis in human MDA-MB-231 cells assessed as early apoptotic cells at 2.2 uM incubated for 48 hrs AnnexinV/ propidium iodide staining based flow cytometry (Rvb= 0.3%); format: functional
MDA-MB-231 [13] = assay: Induction of apoptosis in human MDA-MB-231 cells assessed as early apoptotic cells at 7.04 uM incubated for 48 hrs AnnexinV/ propidium iodide staining based flow cytometry (Rvb= 0.3%); format: functional
MDA-MB-231 [14] = assay: Induction of apoptosis in human MDA-MB-231 cells assessed as late apoptotic cells at 0.88 uM incubated for 48 hrs AnnexinV/ propidium iodide staining based flow cytometry (Rvb= 0.40%); format: functional
MDA-MB-231 [15] = assay: Induction of apoptosis in human MDA-MB-231 cells assessed as late apoptotic cells at 1.76 uM incubated for 48 hrs AnnexinV/ propidium iodide staining based flow cytometry (Rvb= 0.40%); format: functional
MDA-MB-231 [16] = assay: Induction of apoptosis in human MDA-MB-231 cells assessed as late apoptotic cells at 7.04 uM incubated for 48 hrs AnnexinV/ propidium iodide staining based flow cytometry (Rvb= 0.40%); format: functional
MDA-MB-231 [17] = assay: Induction of apoptosis in human MDA-MB-231 cells assessed as viable cells at 0.88 uM incubated for 48 hrs AnnexinV/ propidium iodide staining based flow cytometry (Rvb= 99.02%); format: functional; conditions: read-out: Activity
MDA-MB-231 [18] = assay: Induction of apoptosis in human MDA-MB-231 cells assessed as viable cells at 2.2 uM incubated for 48 hrs AnnexinV/ propidium iodide staining based flow cytometry (Rvb= 99.02%); format: functional; conditions: read-out: Activity
MDA-MB-231 [19] = assay: Induction of apoptosis in human MDA-MB-231 cells assessed as viable cells at 7.04 uM incubated for 48 hrs AnnexinV/ propidium iodide staining based flow cytometry (Rvb= 99.02%); format: functional; conditions: read-out: Activity
MDA-MB-231 [20] = assay: Inhibition of PI3K/AKT signalling pathway in human MDA-MB-231 cells assessed as decrease in phosphorylated PI3K level at 1 to 10 uM incubated for 48 hrs by western blot analysis; format: cell-based; conditions: dose 1-10 µM, DDE = dose-dependent effect
Outline: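 MDA-MB-231 treated at 1, 5 and 10 μM at 37 °C, then lysed in RIPA/PMSF for 30 min at 0 °C and cleared at 14 000 × g, 4 °C. Protein quantified by BCA; 40 μg resolved by SDS-PAGE and transferred to PVDF. Blocked in 5% skim milk, primary antibody overnight at 4 °C, secondary 2 h at room temperature, chemiluminescent imaging.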

MDA-MB-231 [21] = assay: Induction of apoptosis in human MDA-MB-231 cells assessed as upregulation of Caspase-3 expression at 1 to 10 uM incubated for 48 hrs by western blot analysis; format: functional, cell-based; conditions: dose 1-10 µM, DDE = dose-dependent effect

IC50 (MDA-MB-231 [1]): 1.76 µM | IC50 (MCF7): 2.89 µM | IC50 (HCC1937): 7.55 µM | IC50 (HepG2): 4.61 µM | IC50 (HeLa): 4.08 µM
Compound: O=C(Nc1cccc(-c2oc3cc(-c4ccc(F)cc4)ccc3c(=O)c2O)c1)c1ccc(Cl)nc1
inhibition (MDA-MB-231 [2]): Dde | Activity (MDA-MB-231 [3]): Dde | Activity (MDA-MB-231 [4]): Dde | Activity (MDA-MB-231 [5]): Dde | Activity (MDA-MB-231 [6]): Dde | Activity (MDA-MB-231 [7]): 0.63% | Activity (MDA-MB-231 [8]): 1.53% | Activity (MDA-MB-231 [9]): 2.1% | Activity (MDA-MB-231 [10]): 1.48% | Activity (MDA-MB-231 [11]): 3.88% | Activity (MDA-MB-231 [12]): 7.49% | Activity (MDA-MB-231 [13]): 23.85% | Activity (MDA-MB-231 [14]): 23.54% | Activity (MDA-MB-231 [15]): 49.45% | Activity (MDA-MB-231 [16]): 68.54% | viability at 0.88 µM (MDA-MB-231 [17]): 74.3% | viability at 2.2 µM (MDA-MB-231 [18]): 29.8% | viability at 7.04 µM (MDA-MB-231 [19]): 5.68% | inhibition (MDA-MB-231 [20]): Dde | Activity (MDA-MB-231 [21]): Dde
